Screens (PubChem)
Runt-CBFb FRET = inhibitors of RUNX1 Runt–CBFb binding, primary screen, biochemical, FRET, Cerulean-Runt, Venus-CBFb, uHTS; Runt-related transcription factor 1 (Homo sapiens) + Core-binding factor subunit beta …; Cerulean-Runt/Venus-CBFb FRET ratio 530/480, 1 h; inhibition, % at 20 µM; hit rate 0.46% among 220,000;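 active = inhibition over about 50% at 20 µM in the single-dose screen, limit read from the data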;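 note: 0% = DMSO wells and 100% = excess unlabeled CBFb competitor control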
Target sequence (Q01196 whole entry, looked up): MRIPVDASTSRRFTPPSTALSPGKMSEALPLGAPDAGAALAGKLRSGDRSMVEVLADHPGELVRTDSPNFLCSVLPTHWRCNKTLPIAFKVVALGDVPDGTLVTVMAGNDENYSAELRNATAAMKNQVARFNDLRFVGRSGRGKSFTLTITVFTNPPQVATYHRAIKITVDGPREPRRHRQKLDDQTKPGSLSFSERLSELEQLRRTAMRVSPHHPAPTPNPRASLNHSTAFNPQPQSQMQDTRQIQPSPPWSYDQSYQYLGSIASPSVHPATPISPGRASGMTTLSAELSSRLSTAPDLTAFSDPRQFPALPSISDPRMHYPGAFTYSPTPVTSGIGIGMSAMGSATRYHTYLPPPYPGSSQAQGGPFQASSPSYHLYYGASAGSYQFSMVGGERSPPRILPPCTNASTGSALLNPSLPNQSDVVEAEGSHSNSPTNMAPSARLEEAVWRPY
Target sequence (Q13951 whole entry, looked up): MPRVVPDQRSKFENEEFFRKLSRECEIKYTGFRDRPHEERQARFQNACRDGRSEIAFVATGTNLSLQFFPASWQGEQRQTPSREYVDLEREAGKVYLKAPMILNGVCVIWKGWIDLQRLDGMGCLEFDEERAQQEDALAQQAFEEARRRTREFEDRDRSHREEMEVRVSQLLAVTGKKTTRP
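test system = Cerulean-Runt domain fusion protein, energy donor | probe or stimulus = Venus-CBFb binding partner, 100 nM | incubation = two 1 h room-temperature incubations shielded from light | detection = fluorescence energy transfer, 422 nm excitation, 530/480 nm emission | measure = loss of energy transfer signal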
MEX-5 binding = MEX-5 zinc finger RNA-binding disruptors – biochemical, C. elegans, fluorescence polarization, MLPCN library, primary screen. AID 1832, 2009. hit rate 0.38% among 300,000. Zinc finger protein mex-5 (Caenorhabditis elegans), Q9XUB2. MEX-5/FITC-TCR2 RNA binding; active compounds read low. activity score (negative = inhibition of binding), % at 10 µM;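 active = inhibition past about -25% in most replicates, and total fluorescence under double the plate's negative control median, limit read from the data; inconclusive = replicates evenly split on the limit, or fluorescence at least double controls; inactive = too little inhibition in most replicates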;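 note: 0% = DMSO and -100% = 5 µM competing unlabeled TCR2 RNA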
EBV gp42 inh = Epstein-Barr virus gp42 inhibitors, primary screen, biochemical, uHTS, fluorescence polarization; inhibition, % (tested at 21.74 µM); Glycoprotein 42 (Epstein-Barr virus (strain AG876)), Q1HVG2; Fluorescence polarization binding assay, mP read-out; hit rate 0.42% among 220,000; AID 1085, 2008; in the data active = inhibition above about 50%
RanGTP-Impb inh = inhibitors of RanGTP-importin-beta interaction, primary screen, biochemical, FRET, CFP-Ran, YFP-importin-beta, homogeneous; Ran GTPase (GTP-bound) - importin-beta complex; cell-free CFP-Ran/YFP-importin-beta FRET ratio; inhibition, % (concentration not given with the values); hit rate 1.1% among 300,000; AID 2216, 2009;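 active = more than half of the replicate wells show a fall in the fluorescence ratio signal beyond about 16%, limit read from the data, passing the limit was not always enough; inconclusive = exactly half of the replicate wells pass the set limit; inactive = fewer than half of replicates pass the limit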;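 note: 0% = DMSO wells and 100% = Ran loaded with GDP instead of GTP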
LANA-H2B inh = blockers of LANA interaction with H2A/H2B – biochemical, FP readout, HTS, primary screen; Protein LANA1 (Human herpesvirus 8 type P (isolate GK18)), Q9QR71; cell-free LANA-H2A/H2B peptide, fluorescence polarization; inhibition, % (test concentration not listed); hit rate 0.6% among 320,000; AID 2629, 2010; in the data active = inhibition mostly above about 10%, no sharp cut-off; inactive = mostly below about 6.7%
Runt-SMMHC FRET = inhibitors of RUNX1 Runt–CBFb-SMMHC binding, primary screen, biochemical, FRET, Cerulean-Runt, Venus-CBFb-SMMHC, uHTS; Runt-related transcription factor 1 (Homo sapiens) + Core-binding factor subunit beta …; Cerulean-Runt/Venus-CBFb-SMMHC FRET ratio 530/480, 1 h; inhibition, % at 20 µM; hit rate 0.74% among 220,000;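 active = mean inhibition across duplicate retests at 20 µM reaching about 50%, limit read from the data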;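 note: 0% = DMSO wells and 100% = wells with excess untagged CBFb-SMMHC; inhibitors lower the FRET ratio by blocking Runt binding to CBFb-SMMHC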
YIC counter = YIC intramolecular FRET probe signal interference, dose response, counter-screen for RanGTP-importin-beta inhibitor project, biochemical, fluorescence FRET | IC50, µM | shares compounds with RanGTP-Impb inh | Purified YIC probe, intramolecular FRET ratio YFP/CFP | hit rate 40% among 1,000;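 active = fitted half-maximal inhibitory concentration no more than tenfold above the top dose tested; inconclusive = flat fit with 30 to 70% activity, or poor fit; inactive = half-maximal concentration beyond tenfold above the top dose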
* marks the source's active call; other numbers are inactive results; u = inconclusive; x = no result shown. This is a sample that favours compounds with a hit; in the whole collection about 2.4% have one here.

SMILES | Runt-CBFb FRET | MEX-5 binding | EBV gp42 inh | RanGTP-Impb inh | LANA-H2B inh | Runt-SMMHC FRET | YIC counter
CCCCCn1c(=O)[nH]c2cc(C(=O)O)ccc2c1=O | 0.7 | 0.7 | -11.2 | -1.6 | 3.4 | -7.1 | x
Cc1cc(NC(=O)/C(C#N)=C/c2ccco2)n(-c2ccccc2)n1 | 0.6 | 0.4 | -4.3 | -1.6 | -1.9 | 1.6 | x
Cn1c(=O)[nH]c2c(nc(-c3ccc(Cl)cc3)n2C)c1=O | x | -10.6 | x | 18.2* | 3.4 | x | 31.9*
CCN(CC)S(=O)(=O)c1ccc(NC(=O)c2cccc3c2C(=O)N(CCOC)C3)cc1 | -5.1 | -1.6 | -13.8 | 18.5* | -4.2 | 7.7 | >50
Cc1cc(C)n(CCC(=O)N2CCc3ccccc32)n1 | x | 0.8 | x | 1.7 | 0.6 | x | x
Cc1cccn2c(=O)c(/C=C(\C#N)C(N)=O)c(Oc3ccccc3)nc12 | 11.1 | -2.0 | -13.0 | 24.7* | 0.7 | 118.8* | 1.58*
CC1CCCCN1C(=O)Cn1c(=O)oc2cc(S(=O)(=O)N3CCCC3)ccc21 (configuration not stated) | x | 0.0 | x | 16.6* | 4.9 | x | >50
CC(C)c1ccccc1OCCCCCNCCO | -0.8 | 2.5 | -3.7 | 0.6 | -6.3 | 1.3 | x
CCOC(=O)c1c(NC(=O)CN2CCCc3ccccc32)sc(C(C)=O)c1C | -1.8 | -0.4 | -7.6 | 21.1* | 1.4 | -4.0 | >50
Cn1cccc1C1NC(=O)c2c(sc3c2CCC(C(C)(C)C)C3)N1 (configuration not stated) | 3.3 | 2.3 | -17.7 | -1.6 | 1.4 | 1.0 | x
COc1cc(C2c3sc(=O)[nH]c3SC3C4CCC(C4)C23)ccc1O (configuration not stated) | 5.4 | 0.3 | 8.2 | -3.4 | -1.1 | 12.7 | x
Cc1cc(C)c(C#N)c(SCc2ccccc2)n1 | -2.5 | 1.3 | -16.1 | 3.1 | -1.3 | -0.7 | x
Cc1cccc(NS(=O)(=O)c2ccc(C(=O)N3CCCCCC3)cc2)c1C | x | 0.8 | x | 17.1* | 0.7 | x | >50
COc1cc(C(=O)NC(=S)Nc2ccc(N3CCCC3)cc2)cc(OC)c1OC | 4.2 | 0.1 | -12.2 | -2.3 | -5.8 | 1.4 | x
CC1CCCCN1C(=O)CSc1nnc(-c2cccs2)o1 (configuration not stated) | x | -2.7 | x | -0.9 | -1.4 | x | x
CCN(CC)Cc1c(CC(C)C)oc(C)c1C(=O)O | 3.0 | -0.6 | -6.6 | 21.4* | -2.0 | -4.4 | >50
CC(=O)Nc1ccc(S(=O)(=O)NCc2nc(-c3cccc(C)c3)no2)cc1 | x | u | x | 15.3* | -2.0 | x | 39.1*
CCc1ccc(/C=C2\CN(CC)Cc3c2nc2ccccc2c3C(=O)O)cc1 | -33.0 | -5.2 | -1.6 | -1.5 | -4.4 | -215.2 | x
C=CCn1c(SCC(=O)N2CCCCC2)nnc1-c1ccncc1 | 0.4 | -0.1 | -6.0 | 36.4* | -2.9 | -1.5 | >50
Cc1cccc(C2NC(c3cccc(C)c3)C(C)C(=O)C2C)c1 (configuration not stated) | x | 2.9 | x | u | 0.5 | x | x
CC1=NN(C(=O)c2ccccc2)C(O)(c2ccc(Br)cc2)C1 (configuration not stated) | 2.6 | -2.1 | -8.6 | 24.3* | 4.4 | -3.3 | >50
Cc1ccc(S(=O)(=O)NCCN(CCNS(=O)(=O)c2ccc(C)cc2)S(C)(=O)=O)cc1 | -4.0 | 2.0 | -8.7 | 20.8* | -0.6 | -2.8 | >50
N#Cc1cc2c(ccc3ccccc32)oc1=O | 84.9* | -6.7 | 4.8 | 38.4* | 4.5 | 87.1 | >26
O=C(NC1CCCCCC1)C(=S)NCCc1ccccc1 | 20.5 | -0.1 | -28.1 | 24.7* | -0.6 | -3.3 | >50
CC(C)Sc1nc(N2CCOCC2)c2c3c(sc2n1)COC(C)(C)C3 | -2.1 | -0.9 | 5.4 | 23.0* | -2.1 | -0.5 | >50
SMILES | Runt-CBFb FRET | MEX-5 binding | EBV gp42 inh | RanGTP-Impb inh | LANA-H2B inh | Runt-SMMHC FRET | YIC counter
CC(=O)Cc1nsc(NC(=O)c2ccc(-c3cccc(C(F)(F)F)c3)o2)n1 | 3.3 | -0.5 | -2.8 | 22.2* | 2.8 | -0.3 | >50
Cc1cc(C)n2nc(C(=O)OCC(=O)c3cc(C)n(CC4CCCO4)c3C)nc2n1 (configuration not stated) | 1.3 | 1.3 | -13.2 | -0.2 | -1.4 | -0.7 | x
O=C(COC(=O)c1cc(-c2cccs2)nn1-c1ccccc1)Nc1ccc(F)c([N+](=O)[O-])c1 | 1.9 | -2.1 | 2.9 | 2.3 | -1.9 | -8.1 | x
CC(C)C(NC(=O)c1c(F)cccc1F)C(=O)N1CCN(c2ncccn2)CC1 (configuration not stated) | x | x | x | x | -0.7 | x | x
CCC(=O)Nc1ccc(N/C(N)=N/c2nc(C)cc(C)n2)cc1 | 1.7 | 0.1 | 2.8 | 17.2* | -0.3 | 1.5 | >50
COc1ccc(CC(=O)Nc2ccc(C)cc2O)cc1S(=O)(=O)N1CCOCC1 | x | 1.3 | x | 1.0 | -2.9 | x | x
Cc1ccc(-c2oc3ccccc3c(=O)c2O)cc1 | 16.5 | 2.5 | -16.0 | 21.6* | 2.9 | 1.2 | 16.8*
CCC1=[N+](CC(=O)c2ccc(Br)cc2)CCn2c(C)ccc21 | -4.3 | -1.0 | -11.4 | 7.1 | -3.3 | 7.1 | x
COc1ccc(C(=O)N/N=C/c2c(CO)cnc(C)c2O)cc1 | 3.5 | -0.1 | -9.7 | 21.7* | -0.8 | 88.4* | 1.52*
CCCc1ccc2oc(C(=O)N(C)Cc3nccs3)c(C)c2c1 | x | 2.1 | x | 0.3 | -2.8 | x | x
Nc1nccnc1C(=O)OCC(=O)C12CC3CC(CC(C3)C1)C2 | x | -0.3 | x | 3.1 | -0.9 | x | x
COc1ccc(-c2nc3ccc(C(=O)NCCCN4CCOCC4)cc3nc2-c2ccc(OC)cc2)cc1 | x | 0.3 | x | 20.8* | -5.0 | x | 21.8*
O=C(COC(=O)c1cc[n+]([O-])cc1)Nc1ccc([N+](=O)[O-])cc1 | -1.3 | -0.6 | -16.2 | 0.1 | 1.5 | -1.2 | x
CN(C)c1ccc(/C=C(\C#N)C(=O)c2ccccc2)cc1 | -44.8 | u | -69.8 | -16.4 | 2.7 | -1.3 | x
CC1CCCCN1Cc1c(O)ccc2c(=O)c(-c3nc4ccccc4s3)coc12 (configuration not stated) | 10.4 | -3.8 | -10.5 | 38.0* | -0.8 | 25.1 | <0.38*
CCOC(=O)/C(C#N)=C/c1c(N2CCN(c3ccc(OC)cc3)CC2)nc2c(C)cccn2c1=O | x | 4.4 | x | 20.5* | 1.2 | x | >50
